The subject of experiment [1] is Escherichia coli. Nature of the experiment: Inhibition of ribosome nascent peptide exit tunnel in Escherichia coli S30 extract assessed as inhibition of prokaryotic translation in presence of amino acids incubated for 20 mins by luciferase reporter gene assay relative to azithromycin. For orientation: Reporter assays use an easily measured gene product as a stand-in for the process of interest.

Experiment [2] concerns Staphylococcus aureus. Put plainly: Ratio of MIC50 for Staphylococcus aureus ATCC 29213 in absence of 50% bovine serum to MIC50 for Staphylococcus aureus ATCC29213 in presence of 50% bovine serum. The format is functional. The essentials: (§1)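 S. aureus ATCC 29213 overnight culture (37 °C) diluted 1:1000 in 50% bovine serum/broth and run by liquid microdilution. Growth was taken from OD600 change over 18 h at 37 °C to give MIC50, in triplicate against a vehicle control. The enhancement ratio is MIC50 without serum divided by MIC50 with serum.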

Experiment [3] deals with Escherichia coli. Put plainly: Antibacterial activity against Escherichia coli ATCC 27856 assessed as inhibition of bacterial growth after 18 hrs by liquid microdilution method. The format is functional. In a few lines:
(§2)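 Liquid microdilution. Overnight 37 °C cultures, E. coli ATCC 27856 in LB and S. aureus ATCC 29213 in TSB, diluted 1:1000 in the same medium and exposed to compound. Growth was taken from OD600 before and after 18 h at 37 °C. MIC50 is the read-out. Triplicate, normalized to an internal vehicle control.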
A general note: Dilution methods test growth across graded concentrations, often in twofold steps.

For experiment [4], the system named is Staphylococcus aureus. Put plainly: Antibacterial activity against Staphylococcus aureus ATCC 29213 assessed as inhibition of bacterial growth after 18 hrs in presence of 50% bovine serum by liquid microdilution method. The format is functional. As to conditions: ATCC 29213, 18 h. In a few lines:
as §1

The test system of experiment [5] is Staphylococcus aureus. Nature of the experiment: Antibacterial activity against Erm+ methicillin-resistant Staphylococcus aureus ATCC 33591 assessed as inhibition of bacterial growth after 18 hrs by liquid microdilution method. The format is functional. In a few lines: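 MRSA grown overnight at 37 °C in Nutrient broth, diluted 1:1000 in the same medium, then plated with the compounds. Growth was judged by comparing OD600 before and after 18 h at 37 °C. MIC50 was taken by liquid microdilution. Vancomycin was the positive control. Each compound was run in triplicate and standardized against an internal vehicle control.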

The nature of experiment [6]: Binding affinity to ribosome nascent peptide exit tunnel in rabbit reticulocyte extract assessed as inhibition of eukaryotic translation in presence of amino acids incubated for 20 mins by luciferase reporter gene assay. Set-up: species or system Oryctolagus cuniculus. The essentials: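 Nuclease-treated rabbit reticulocyte lysate with all amino acids, preincubated with compound for 20 min at room temperature. Luciferase control template added, translation run 90 min at 30 °C, then stopped by 5 min on ice. Luminescence was read after luciferin addition. IC50 from nonlinear fit, triplicate, normalized to vehicle control.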

Experiment [7] has as its system Staphylococcus aureus. Put plainly: Antibacterial activity against Staphylococcus aureus ATCC 29213 assessed as inhibition of bacterial growth after 18 hrs by liquid microdilution method. The conditions noted are these: ATCC 29213, 18 h. Format: functional. In a few lines: as §2
Experiment [8] in a line: Inhibition of ribosome nascent peptide exit tunnel in Escherichia coli S30 extract assessed as inhibition of prokaryotic translation in presence of amino acids incubated for 20 mins by luciferase reporter gene assay. In a few lines: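 E. coli S30 cell-free extract with all amino acids, preincubated with compound for 20 min at room temperature. Luciferase control template added, translation run 60 min at 37 °C, then stopped by 5 min on ice. Luminescence was read after luciferin addition. IC50 from nonlinear fit, triplicate, normalized to vehicle control.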

The structures appear in SMILES notation. ≈ marks a conversion by molar mass, not a printed value. Calls of active or inactive are those of the source. No cut-off for these calls is given here.

The term MIC50 denotes an inhibitory concentration at the 50% level, which refers to growth in some studies and to a panel of isolates in others. As a reminder, the IC50 is the point on the concentration scale where inhibition reaches its midpoint. With `CC[C@H]1OC(=O)[C@H](C)[C@@H](O[C@H]2C[C@@](C)(OC)[C@@H](O)[C@H](C)O2)[C@H](C)[C@@H](O[C@@H]2O[C@H](C)C[C@H](N(C)C)[C@H]2O)[C@](C)(O)C[C@@H](C)CN(CCCCc2cn(CCn3ccc4ccccc43)nn2)[C@H](C)[C@@H](O)[C@]1(C)O`, the fold change (FC) in the experiment with Escherichia coli [1] was determined as 2.3. In addition, the Ratio in the experiment on Staphylococcus aureus [2] is 10. Also, the MIC50 in the experiment on Escherichia coli [3] (ATCC 27856, 18 h) turned out to be 64 µg/mL (≈ 63.9 µM); with Staphylococcus aureus [4], 0.16 µg/mL; in the experiment with Staphylococcus aureus [7], 1.56 µg/mL (≈ 1.56 µM). For the same compound, the MIC50 entry with Staphylococcus aureus [5] is “inactive”. Further, the IC50 in experiment [6] was over 250000 nM; in experiment [8] it was 128 nM.
For `CC[C@H]1OC(=O)[C@H](C)[C@@H](O[C@H]2C[C@@](C)(OC)[C@@H](O)[C@H](C)O2)[C@H](C)[C@@H](O[C@@H]2O[C@H](C)C[C@H](N(C)C)[C@H]2O)[C@](C)(O)C[C@@H](C)CN(CCCCc2cn(CCc3c[nH]c4ccc(F)cc34)nn2)[C@H](C)[C@@H](O)[C@]1(C)O`, the Ratio in the experiment with Staphylococcus aureus [2] is listed as 5. Also, the MIC50 in the experiment on Escherichia coli [3] (ATCC 27856, 18 h) stood at 32 µg/mL (≈ 31.4 µM); in the experiment with Staphylococcus aureus [4], 0.16 µg/mL; in the experiment on Staphylococcus aureus [7], 0.78 µg/mL (≈ 0.765 µM). In addition, the MIC50 entry in the experiment on Staphylococcus aureus [5] was “inactive”. Also, the values for the IC50 in experiment [6] and in experiment [8] were over 250000 nM and 2600 nM, respectively.
As to `CC[C@H]1OC(=O)[C@H](C)[C@@H](O[C@H]2C[C@@](C)(OC)[C@@H](O)[C@H](C)O2)[C@H](C)[C@@H](O[C@@H]2O[C@H](C)C[C@H](N(C)C)[C@H]2O)[C@](C)(O)C[C@@H](C)CN(CCCCc2cn(CCn3ccc4cc(Cl)ccc43)nn2)[C@H](C)[C@@H](O)[C@]1(C)O`, the Ratio in the experiment with Staphylococcus aureus [2] came to 5. The MIC50 in the experiment with Escherichia coli [3] (ATCC 27856, 18 h) amounted to 64 µg/mL (≈ 61.8 µM); in the experiment with Staphylococcus aureus [4] it was 0.16 µg/mL; in the experiment with Staphylococcus aureus [7], 0.78 µg/mL (≈ 0.753 µM). Further, in the experiment on Staphylococcus aureus [5], the MIC50 entry is “inactive”. The IC50 in experiment [6] was over 250000 nM; in experiment [8] it was 490 nM.
For the compound `CC[C@H]1OC(=O)[C@H](C)[C@@H](O[C@H]2C[C@@](C)(OC)[C@@H](O)[C@H](C)O2)[C@H](C)[C@@H](O[C@@H]2O[C@H](C)C[C@H](N(C)C)[C@H]2O)[C@](C)(O)C[C@@H](C)CN(Cc2ccc(-c3cn(CCn4ccc5cc([N+](=O)[O-])ccc54)nn3)cc2)[C@H](C)[C@@H](O)[C@]1(C)O`, the Ratio in the experiment with Staphylococcus aureus [2] turned out to be 4. Also, the MIC50 with Escherichia coli [3] (ATCC 27856, 18 h) stood at 128 µg/mL (≈ 118 µM); in the experiment with Staphylococcus aureus [4], 0.39 µg/mL; in the experiment with Staphylococcus aureus [7] it was 1.56 µg/mL (≈ 1.44 µM). Also, the MIC50 entry in the experiment on Staphylococcus aureus [5] is “inactive”. In addition, the figures for the IC50 in experiment [6] and in experiment [8] were over 250000 nM and 442 nM, respectively.
`CC[C@H]1OC(=O)[C@H](C)[C@@H](O[C@H]2C[C@@](C)(OC)[C@@H](O)[C@H](C)O2)[C@H](C)[C@@H](O[C@@H]2O[C@H](C)C[C@H](N(C)C)[C@H]2O)[C@](C)(O)C[C@@H](C)CN(Cc2ccc(-c3cn(CCn4ccc5cc(OC)ccc54)nn3)cc2)[C@H](C)[C@@H](O)[C@]1(C)O`: in the experiment on Staphylococcus aureus [2], the Ratio worked out at 2. Besides, the MIC50 result with Escherichia coli [3] and with Staphylococcus aureus [5] was “inactive” in each case. For the same compound, the MIC50 in the experiment with Staphylococcus aureus [4] is 0.78 µg/mL; in the experiment on Staphylococcus aureus [7], 1.56 µg/mL (≈ 1.46 µM). The values for the IC50 in experiment [6] and in experiment [8] were over 250000 nM and 504 nM, respectively.
For the compound `CC[C@H]1OC(=O)[C@H](C)[C@@H](O[C@H]2C[C@@](C)(OC)[C@@H](O)[C@H](C)O2)[C@H](C)[C@@H](O[C@@H]2O[C@H](C)C[C@H](N(C)C)[C@H]2O)[C@](C)(O)C[C@@H](C)CN(CCCCc2cn(CC)nn2)[C@H](C)[C@@H](O)[C@]1(C)O`, the Ratio in the experiment with Staphylococcus aureus [2] was 10. For the same compound, the MIC50 in the experiment with Escherichia coli [3] (ATCC 27856, 18 h) was found to be 32 µg/mL (≈ 36.1 µM); in the experiment with Staphylococcus aureus [4], 0.31 µg/mL; in the experiment with Staphylococcus aureus [7], 3.13 µg/mL (≈ 3.53 µM). The MIC50 result in the experiment with Staphylococcus aureus [5] is “inactive”. The IC50 was over 250000 nM in experiment [6] and 1220 nM in experiment [8].
As for `CC[C@H]1OC(=O)[C@H](C)[C@@H](O[C@H]2C[C@@](C)(OC)[C@@H](O)[C@H](C)O2)[C@H](C)[C@@H](O[C@@H]2O[C@H](C)C[C@H](N(C)C)[C@H]2O)[C@](C)(O)C[C@@H](C)CN(Cc2ccc(-c3cn(CCc4c[nH]c5ccccc45)nn3)cc2)[C@H](C)[C@@H](O)[C@]1(C)O`, in the experiment with Staphylococcus aureus [2], the Ratio was determined as 2. Also, the MIC50 entry in the experiment on Escherichia coli [3] and with Staphylococcus aureus [5] was “inactive” throughout. Besides, the MIC50 in the experiment on Staphylococcus aureus [4] was 1.56 µg/mL; in the experiment with Staphylococcus aureus [7], 3.13 µg/mL (≈ 3.02 µM). The values for the IC50 in experiment [6] and in experiment [8] were over 250000 nM and 120 nM, respectively.
For the compound `CC[C@H]1OC(=O)[C@H](C)[C@@H](O[C@H]2C[C@@](C)(OC)[C@@H](O)[C@H](C)O2)[C@H](C)[C@@H](O[C@@H]2O[C@H](C)C[C@H](N(C)C)[C@H]2O)[C@](C)(O)C[C@@H](C)CN(C)[C@H](C)[C@@H](O)[C@]1(C)O` [AZITHROMYCIN], in the experiment with Staphylococcus aureus [2], the Ratio came out at 6. Further, the MIC50 was found to be 4 µg/mL (≈ 5.34 µM) in the experiment with Escherichia coli [3] (ATCC 27856, 18 h); 0.13 µg/mL in the experiment on Staphylococcus aureus [4]; 0.78 µg/mL (≈ 1.04 µM) in the experiment with Staphylococcus aureus [7]. In the experiment with Staphylococcus aureus [5], the MIC50 entry is “inactive”. For the same compound, the figures for the IC50 in experiment [6] and in experiment [8] were over 250000 nM and 292 nM, respectively.
`CC[C@H]1OC(=O)[C@H](C)[C@@H](O[C@H]2C[C@@](C)(OC)[C@@H](O)[C@H](C)O2)[C@H](C)[C@@H](O[C@@H]2O[C@H](C)C[C@H](N(C)C)[C@H]2O)[C@](C)(O)C[C@@H](C)CN(CCCCc2cn(CCc3cn(C)c4ccccc34)nn2)[C@H](C)[C@@H](O)[C@]1(C)O`: the Ratio in the experiment on Staphylococcus aureus [2] is on record as 10. The MIC50 was found to be 128 µg/mL (≈ 126 µM) in the experiment on Escherichia coli [3] (ATCC 27856, 18 h); 0.16 µg/mL in the experiment with Staphylococcus aureus [4]; 1.56 µg/mL (≈ 1.54 µM) in the experiment on Staphylococcus aureus [7]. For the same compound, the MIC50 entry with Staphylococcus aureus [5] was “inactive”. Moreover, the figures for the IC50 in experiment [6] and in experiment [8] were over 250000 nM and 227 nM, respectively.
As for `CC[C@H]1OC(=O)[C@H](C)[C@@H](O[C@H]2C[C@@](C)(OC)[C@@H](O)[C@H](C)O2)[C@H](C)[C@@H](O[C@@H]2O[C@H](C)C[C@H](N(C)C)[C@H]2O)[C@](C)(O)C[C@@H](C)CN(CCCCc2cn(CCn3ccc4cc([N+](=O)[O-])ccc43)nn2)[C@H](C)[C@@H](O)[C@]1(C)O`, the Ratio in the experiment on Staphylococcus aureus [2] was determined as 2.5. For the same compound, the MIC50 worked out at 16 µg/mL (≈ 15.3 µM) in the experiment on Escherichia coli [3] (ATCC 27856, 18 h); 0.63 µg/mL in the experiment on Staphylococcus aureus [4]; 1.56 µg/mL (≈ 1.49 µM) in the experiment on Staphylococcus aureus [7]. Besides, the MIC50 entry in the experiment with Staphylococcus aureus [5] was “inactive”. For the same compound, the IC50 in experiment [6] is over 250000 nM; in experiment [8], 811 nM.

The values are drawn from ChEMBL document CHEMBL3600351, “Exploiting translational stalling peptides in an effort to extend azithromycin interaction within the prokaryotic ribosome nascent peptide exit tunnel” (Bioorg Med Chem, 2015).
